This note sets out measurements from the RNAGym collection of RNA variant scans (doi:10.1126/science.aae0568).

First the molecules themselves.
B1: tRNA (parent)
chain: GUUCCGUUGGCGUAAUGGUAACGCGUCUCCCUCCUAAGGAGAAGACUGCGGGUUCGAGUCCCGUACGGAACG

This sample holds only a part of the variants without activity.

In this data set the parent is B1. Description: yeast fitness relative to wild type (ratio to wild type); higher = fitter; tRNA-Arg(CCU), competitive growth, 37 C, YPD. Summed up: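 The tRNA-Arg(CCU) gene variants were made by chemical synthesis with a 3% per-site mutation rate at 69 sites and inserted at the native genomic locus of Saccharomyces cerevisiae. After pooling, the strains were competed in YPD at 37°C for 24 hours in six parallel replicates. Gene amplicons from the start population and each end population were read by 100-nucleotide paired-end sequencing, and Darwinian fitness relative to wild type was taken from genotype frequency changes. Genotypes needed ≥ 100 starting reads, and estimates < 0.5 were set to 0.5.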
Turning to A15U A21C C24G C62G, the yeast fitness is no more than 0.5.

Turning to A15U A21C, the yeast fitness stood at 0.611.

As for A15U C46U C66U A69G, the yeast fitness is no more than 0.5.

Take A15U C62A: the yeast fitness was found to be 0.624.

A15U C22A G23A C24A: the yeast fitness is no more than 0.5.

Turning to A15U C27U G48C A70U, the yeast fitness was determined as 0.549.

Consider A15U A36U G41A, for which the yeast fitness is no more than 0.5.

Take A15G C34U A36G: the yeast fitness was found to be 0.563.

As to A15G C31U C60A, the yeast fitness worked out at 0.584.

On to A15U C24G A42C C62U, for which the yeast fitness is no more than 0.5.

Turning to A15U G23C C33A G63A, the yeast fitness is no more than 0.5.

Regarding A15G G41C A43C G67A, the yeast fitness was determined as 0.535.

On to A15U A21C C24G C29U A42C C55A, for which the yeast fitness was no more than 0.5.

Turning to A15G U35A A57G, the yeast fitness was no more than 0.5.

Turning to A15G G25C C55U, the yeast fitness is 0.562.

With A15U A21C G23C C55A U64A A65C G67A, the yeast fitness is no more than 0.5.

Consider A15G C30G C49G A65U, for which the yeast fitness is no more than 0.5.

Regarding A15U A43U A69C, the yeast fitness was found to be 0.697.

In the case of A15G U28C U35A G38A C46G, the yeast fitness came to 0.552.

As for A15U A20C C27U, the yeast fitness is 0.748.

Take A15U G38C G39A A43C C60G: the yeast fitness was 0.569.

With A15U C29A C49G, the yeast fitness amounted to 0.634.

In the case of A15U G17A C34G C46A, the yeast fitness was determined as 0.569.

Regarding A15U C46G C55A A69U, the yeast fitness is no more than 0.5.

Turning to A15G U26G A57G, the yeast fitness worked out at 0.611.

Take A15U C24A C55U U59C: the yeast fitness worked out at 0.526.

Turning to A15U C24U C27U C49U, the yeast fitness was no more than 0.5.

As to A15U C22G C31U A57C U64A G68A, the yeast fitness is 0.553.

Consider A15G C49G C66G G67C, for which the yeast fitness is no more than 0.5.

With A15U C33U, the yeast fitness was found to be 0.724.

Consider A15U C34A, for which the yeast fitness came out at 0.707.

For A15U C34G, the yeast fitness is no more than 0.5.

In the case of A15G C60U, the yeast fitness was determined as 0.786.

In the case of A15U A43U C55U C60A, the yeast fitness turned out to be 0.69.

For A15U G63A, the yeast fitness stood at 0.675.

A15U C27G C49A: the yeast fitness amounted to 0.518.

Regarding A15G C33G, the yeast fitness amounted to 0.732.

For A15G C30G C55A, the yeast fitness was no more than 0.5.

As to A15G G39C, the yeast fitness was 0.736.

Regarding A15U A40C, the yeast fitness turned out to be 0.723.

Take A15U A40G: the yeast fitness was 0.598.

For A15U G38A C46G G56C, the yeast fitness is no more than 0.5.

For A15G U35A A57G C62G, the yeast fitness is no more than 0.5.

A15G C31U: the yeast fitness was found to be 0.987.

Turning to A15G C31G, the yeast fitness amounted to 0.852.

Regarding A15U C46G C61A A70U, the yeast fitness is no more than 0.5.

Turning to A15U A21C C24G C29U A42C, the yeast fitness was no more than 0.5.

As to A15U C29A G48C, the yeast fitness was no more than 0.5.

Regarding A15U G17C A45U C49G A70U, the yeast fitness is 0.528.

On to A15G G18U, for which the yeast fitness was 0.75.

As to A15G G18A, the yeast fitness came to 0.793.

On to A15U C22G C31U U32C A57C U64A G68A, for which the yeast fitness was no more than 0.5.

Turning to A15G U19C A37U C49U G51A C60A, the yeast fitness was no more than 0.5.

With A15G U54G C55U, the yeast fitness was 0.561.

For A15U C22G G25A C31U A57C U64A G68A, the yeast fitness is no more than 0.5.

On to A15G C55G G56U G68C, for which the yeast fitness is no more than 0.5.

A15U G38C G39A A43C C61U: the yeast fitness was no more than 0.5.

Regarding A15U G51C, the yeast fitness turned out to be 0.555.

With A15U G51A, the yeast fitness was 0.722.

On to A15U G52A C61G, for which the yeast fitness stood at 0.596.

In the case of A15G G25A, the yeast fitness was 0.87.

Consider A15G G25C, for which the yeast fitness is 0.987.

Regarding A15U A21C G23C C55A, the yeast fitness is no more than 0.5.

With A15U A21C C24G C29U A42C U59G G67C, the yeast fitness is no more than 0.5.

For A15U A21C C24G C29U A42C U59G G67U, the yeast fitness is no more than 0.5.

Turning to A15U C24U A37G, the yeast fitness was no more than 0.5.

As for A15U C27G U28C C62G, the yeast fitness was 0.534.

On to A15U C24U U64C, for which the yeast fitness is no more than 0.5.

On to A15G G18A C49A, for which the yeast fitness was no more than 0.5.

Turning to A15U G25A C27A C33U, the yeast fitness is 0.512.

As to A15U C31U G67A, the yeast fitness was 0.565.

With A15U C31G U54G, the yeast fitness is no more than 0.5.

Take A15U C31G G50C G58C: the yeast fitness amounted to 0.588.

On to A15G U54A A70U, for which the yeast fitness amounted to 0.564.

For A15U C66U A69U, the yeast fitness was 0.566.

For the variant A15U A20G C46G C61A, the yeast fitness is no more than 0.5.

For A15U C24U A43C, the yeast fitness is 0.573.

In the case of A15G G18A G48C C61A, the yeast fitness is no more than 0.5.

Take A15G C60G C62U: the yeast fitness is no more than 0.5.

With A15G U53A C55A U64G, the yeast fitness came out at 0.571.

As to A15U C22G C27G A42C G63C, the yeast fitness was no more than 0.5.

For A15G U19G A69C, the yeast fitness is 0.721.

With A15U C27U G44C G58C G63C, the yeast fitness is no more than 0.5.

As for A15G C31U G58A, the yeast fitness came out at 1.03.

On to A15G U32A G38A C49U, for which the yeast fitness is no more than 0.5.

Regarding A15U C31U G52A A57U G58C, the yeast fitness was no more than 0.5.

Turning to A15U G56C G67U, the yeast fitness was no more than 0.5.

On to A15G U32G U35C A43C, for which the yeast fitness worked out at 0.585.

For A15G C34U G41C C49U, the yeast fitness is no more than 0.5.

Turning to A15U A43C, the yeast fitness was found to be 0.825.

In the case of A15G G44U A57U G58A C66G, the yeast fitness is no more than 0.5.

On to A15U C66A, for which the yeast fitness was 0.649.

In the case of A15U C66U, the yeast fitness came to 0.738.

On to A15U A20C U26A C30G U35A G38C U64A, for which the yeast fitness is no more than 0.5.

Regarding A15U C22U A43C C55U G58A, the yeast fitness is no more than 0.5.

Take A15U C27G C62A C66A: the yeast fitness was no more than 0.5.

As to A15G G23C G38C G52C C66A, the yeast fitness was no more than 0.5.

For A15G U19C C29U A37G, the yeast fitness was no more than 0.5.

As to A15U A40G A42G A57U C62G C66U, the yeast fitness is no more than 0.5.

With A15U A40U G68C, the yeast fitness was found to be 0.627.

As to A15G C30U C31A A36C, the yeast fitness is no more than 0.5.

As for A15G U19G A40G, the yeast fitness turned out to be 0.582.

Consider A15G U28G U53A G56A, for which the yeast fitness was no more than 0.5.

A15U C22G G58C G68A: the yeast fitness is no more than 0.5.

Turning to A15U C22U U54C, the yeast fitness turned out to be 0.754.

As for A15U G56A, the yeast fitness turned out to be 0.727.

With A15U C60G C66G, the yeast fitness is no more than 0.5.

Consider A15G C49G G63C, for which the yeast fitness amounted to 0.594.

Regarding A15G U47G, the yeast fitness was 0.782.

As to A15G U47A, the yeast fitness turned out to be 0.916.

As to A15G U47C, the yeast fitness worked out at 0.896.

As to A15G G17A C29G C31U A65G C66G, the yeast fitness stood at 0.552.

As to A15G U19A A69U, the yeast fitness was 0.729.

For the variant A15G G23C A43G, the yeast fitness amounted to 0.54.

Consider A15U A45U C46G, for which the yeast fitness is no more than 0.5.

Take A15G G23C G38C G52C G58A: the yeast fitness was 0.507.

Take A15G G23C C30A A42C G51C: the yeast fitness was 0.537.

Turning to A15G C34G, the yeast fitness was 0.636.

Turning to A15U C24G A42C U64C, the yeast fitness is no more than 0.5.

For the variant A15G U26A, the yeast fitness worked out at 1.04.

In the case of A15G U16A A45U, the yeast fitness worked out at 0.642.

With A15G C66A, the yeast fitness worked out at 0.657.

As for A15G C66U, the yeast fitness was 0.887.

With A15G G44A G50C C60U A70G, the yeast fitness is no more than 0.5.

For the variant A15U C29A C31G C60G, the yeast fitness is 0.618.

Consider A15U C27G U28G G67C, for which the yeast fitness is no more than 0.5.

With A15G G44A G58A, the yeast fitness stood at 0.992.

For A15G C60U C62U, the yeast fitness turned out to be 0.64.

In the case of A15U A42C A43C, the yeast fitness is 0.561.

For the variant A15U G38C G50C C60U, the yeast fitness was no more than 0.5.

As to A15U A43C G67U, the yeast fitness is no more than 0.5.

A15G U35A A70U: the yeast fitness amounted to 0.572.

With A15U G23A C24G C29U C61A A69G, the yeast fitness was no more than 0.5.

Turning to A15G G23C A37U A65U, the yeast fitness is no more than 0.5.

As for A15U C34G G51A C66U, the yeast fitness amounted to 0.584.

Take A15U C22G G52C: the yeast fitness is 0.529.

Regarding A15U C22G G52A, the yeast fitness was no more than 0.5.

Consider A15G G23C G38C C49U, for which the yeast fitness was no more than 0.5.

For the variant A15G C31G U35C A37U A57U, the yeast fitness was no more than 0.5.

Turning to A15G U28C C30U U59A A70C, the yeast fitness is no more than 0.5.

A15G G18A C46U: the yeast fitness amounted to 0.645.

In the case of A15U G23A C34A C49G A57G, the yeast fitness stood at 0.57.

For the variant A15U G48A, the yeast fitness is 0.763.

For the variant A15U C55U G56A C66G, the yeast fitness was 0.59.

On to A15U C31A C49G A70C, for which the yeast fitness was no more than 0.5.

On to A15U C27U A65U, for which the yeast fitness came out at 0.725.

As to A15U A42U C46G C61G, the yeast fitness was 0.652.

Turning to A15U A40U G63A, the yeast fitness was no more than 0.5.

Take A15U C22G C62U: the yeast fitness was no more than 0.5.

With A15U A20G C27U G48C A70U, the yeast fitness is no more than 0.5.

With A15U A20G U35C G48U C55G, the yeast fitness is no more than 0.5.

For A15U C27A A65C G67A A69C, the yeast fitness was no more than 0.5.

For the variant A15G U26G G41C A43C, the yeast fitness was no more than 0.5.

For A15U G17C C27U C60G, the yeast fitness was no more than 0.5.

Take A15G G38C C49U: the yeast fitness worked out at 0.544.

With A15G U32C A37G C55A, the yeast fitness is no more than 0.5.

Turning to A15U G38C G39A A43C C60G A65C, the yeast fitness worked out at 0.559.

Take A15U C30G: the yeast fitness is no more than 0.5.

Turning to A15U A20U A45C A57G, the yeast fitness was no more than 0.5.

On to A15G G17A C49U, for which the yeast fitness was 0.687.

For A15U G23A A45G, the yeast fitness is no more than 0.5.

For A15G C49U A69U, the yeast fitness turned out to be 0.8.

Turning to A15G G23A G48A, the yeast fitness is 0.675.

In the case of A15G G17C C61A, the yeast fitness is no more than 0.5.

With A15U G18A C27A, the yeast fitness was 1.03.

For A15U G58C C66U, the yeast fitness stood at 0.631.

For A15U G56A C61G C66U, the yeast fitness is no more than 0.5.
